Assay results published in ChEMBL document CHEMBL1146290, “Core exploration in optimization of chemokine receptor CCR4 antagonists” (Bioorg Med Chem Lett, 2007).
Activity calls are given as the source filed them. The calls are words filed in the database; no cut-off is given here.

Assays:
[1] = target: T1, C-C chemokine receptor type 4 (Homo sapiens, UniProt P51679); assay: Displacement of [125I]MDC from human CCR4 expressed in HEK293 cells; assay type: cell-based
T1 sequence (P51679 whole entry): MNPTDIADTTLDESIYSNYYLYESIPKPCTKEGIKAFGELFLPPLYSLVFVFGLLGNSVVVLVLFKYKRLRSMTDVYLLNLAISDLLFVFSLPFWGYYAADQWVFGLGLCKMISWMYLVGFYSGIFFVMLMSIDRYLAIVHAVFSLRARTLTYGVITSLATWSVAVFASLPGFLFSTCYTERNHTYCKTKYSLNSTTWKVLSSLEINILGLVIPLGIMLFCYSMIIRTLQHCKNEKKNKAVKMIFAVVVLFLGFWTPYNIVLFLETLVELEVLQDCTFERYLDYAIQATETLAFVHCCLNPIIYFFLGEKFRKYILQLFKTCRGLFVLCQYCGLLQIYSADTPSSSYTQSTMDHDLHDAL

[2] = Metabolic stability in human microsomes; assay type: ADME, Microsome
[3] = target: T1, C-C chemokine receptor type 4; assay: Antagonist activity at human CCR4 expressed in CEMS529 cells assessed as effect on calcium mobilization; assay type: functional, cell-based
[4] = Toxicity in human immortalized hepatocytes; assay type: cell-based, Hepatocyte
[5] = Carcinogenicity in SOS chromotest; assay type: ADME
[6] = target: CYP450 (isoform not stated) (Homo sapiens, UniProt P04798+P05177+P05181+P08684+P10632+P10635+P11509+P11712+P13584+P20813+P20815+P20853+P24462+P24903+P33260+P33261+P51589+P78329+P98187+Q02928+Q08477+Q16678+Q16696+Q5TCH4+Q6VVX0+Q7Z449+Q8TAV3+Q96SQ9+Q9HB55); assay: Inhibition of CYP450; assay type: ADME
[7] = target: T2, C-C chemokine receptor type 4 (Mus musculus) (UniProt P51680); assay: Inhibition of ovalbumin-induced eosinophil infiltration in sc dosed BALB/c mouse allergic inflammation model
T2 sequence (whole entry): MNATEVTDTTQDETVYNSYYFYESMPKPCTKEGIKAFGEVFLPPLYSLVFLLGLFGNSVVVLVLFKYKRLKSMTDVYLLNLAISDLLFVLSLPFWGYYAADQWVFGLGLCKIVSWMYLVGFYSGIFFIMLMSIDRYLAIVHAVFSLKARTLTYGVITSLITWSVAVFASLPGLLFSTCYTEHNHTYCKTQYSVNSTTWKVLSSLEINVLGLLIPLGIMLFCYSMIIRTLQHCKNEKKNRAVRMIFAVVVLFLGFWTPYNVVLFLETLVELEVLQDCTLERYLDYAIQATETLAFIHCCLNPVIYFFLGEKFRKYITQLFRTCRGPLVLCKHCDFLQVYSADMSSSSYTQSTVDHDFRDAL

[8] = target: T2, C-C chemokine receptor type 4 (Mus musculus); assay: Inhibition of ovalbumin-induced eosinophil infiltration in BALB/c mouse allergic inflammation model at 30 mg/kg, sc
[9] = target: T2, C-C chemokine receptor type 4 (Mus musculus); assay: Inhibition of ovalbumin-induced eosinophil infiltration in BALB/c mouse allergic inflammation model at 5 mg/kg, po; assay type: functional, organism-based; parameters: dose 5 mg/kg
Method in brief: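 Mice previously immunized with ovalbumin; dexamethasone given orally at 5 mg/kg as reference control. Total leukocytes, total eosinophils and percent eosinophils counted in bronchoalveolar lavage fluid. Seven to eight mice per group; means ± SEM; significance versus vehicle group by ANOVA with Dunnett's test (p < 0.05).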

SMILES | IC50 [1] | also measured
CCN(CC)CCCC(C)Nc1nc(NCc2ccc(Cl)cc2Cl)c2cccnc2n1 (configuration not stated) | 140 nM | 
CCN(CC)CCCC(C)Nc1nc(NCc2ccc(Cl)cc2Cl)nc2ccccc12 (configuration not stated) | 1910 nM | 
CCN(CC)CCCC(C)Nc1ncc2c(ncn2Cc2ccc(Cl)cc2Cl)n1 (configuration not stated) | 830 nM | 
O=C([C@@H]1CCCCN1)N1CCN(c2nc(NCc3ccc(Cl)cc3Cl)c3cccnc3n2)CC1 |  | Stability [2]: 0.003 nmol/mg/min; ED50 [7]: 10 mg/kg; Activity [8]: Active
O=C([C@@H]1CCCN1)N1CCN(c2nc(NCc3ccc(Cl)cc3Cl)c3cccnc3n2)CC1 | 80 nM | 
CCN(CC)CCCC(C)Nc1nc(NCc2ccc(Cl)cc2Cl)nc2ncn(CC)c12 (configuration not stated) | 2600 nM | 
C[C@@H]1C[C@H]2[C@@H]3CCC4=CC(=O)C=C[C@]4(C)[C@@]3(F)[C@@H](O)C[C@]2(C)[C@@]1(O)C(=O)CO |  | Activity [9]: Active
CCN(CC)CCCC(C)Nc1nc(NC)nc(NCc2ccc(Cl)cc2Cl)n1 (configuration not stated) | 3600 nM | 
CCN(CC)CCCC(C)Nc1ncc2ncn(Cc3ccc(Cl)cc3Cl)c2n1 (configuration not stated) | 820 nM | 
CCN(CC)CCCC(C)Nc1nc(NCc2ccc(Cl)cc2Cl)c2c(ncn2CC)n1 (configuration not stated) | 1100 nM | 

More lines, main results first:

IC50 [1] | SMILES | also measured
4900 nM | CCN(CC)CCCC(C)Nc1nc(NCc2ccc(Cl)cc2Cl)c2[nH]cnc2n1 (configuration not stated) | 
280 nM | CCN(CC)C(C)CCCNc1nccc(NCc2ccc(Cl)cc2Cl)n1.N (configuration not stated) | Stability [2]: 0.1 nmol/mg/min; IC50 [3]: 800 nM; IC50 [4]: > 40000 nM; Activity [5]: Non-toxic; IC50 [6]: > 1000 nM
280 nM | CCN(CC)CCCC(C)Nc1ccc2cnn(Cc3ccc(Cl)cc3Cl)c2n1 (configuration not stated) | 
2100 nM | CCN(CC)CCCC(C)Nc1nc(NCc2ccc(Cl)cc2Cl)nc2nc[nH]c12 (configuration not stated) | 
500 nM | CCN(CC)CCCC(C)Nc1nc(NCc2ccc(Cl)cc2Cl)c2ccccc2n1 (configuration not stated) | 
